Among the data in ChEMBL document CHEMBL1641426, “Microwave assisted one pot synthesis of some novel 2,5-disubstituted 1,3,4-oxadiazoles as antifungal agents” (2011) are MIC and Activity values, retold here.

Assay [1] has as its system Aspergillus niger. Description: Antifungal activity against Aspergillus niger assessed as macroscopically visible colonies after 48 and 72 hrs by standard agar dilution method. It counts as functional. The method, boiled down: (§1)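 MIC by standard agar method. Tested against Candida albicans, Fusarium oxysporum, Aspergillus flavus, Aspergillus niger and Cryptococcus neoformans. Dimethyl sulfoxide served as solvent control, and miconazole and fluconazole served as reference standards.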
(In general: In agar dilution, organisms are placed on agar that contains the substance at set levels.)

Another assay concerns Fusarium oxysporum. Briefly: Antifungal activity against Fusarium oxysporum assessed as macroscopically visible colonies after 48 and 72 hrs by standard agar dilution method. It counts as functional. The method, boiled down:
as §1

The test system of assay [2] is Cryptococcus neoformans. Description: Antifungal activity against Cryptococcus neoformans assessed as appearance of macroscopically visible colonies upto 200 ug/ml after 48 and 72 hrs by standard agar dilution method. It counts as functional, organism-based. The gist of the method: as §1
The test system of assay [3] is Candida albicans. Briefly: Antifungal activity against Candida albicans assessed as macroscopically visible colonies after 48 and 72 hrs by standard agar dilution method. It counts as functional. The gist of the method:
as §1

For the next assay, the system named is Aspergillus flavus. Description: Antifungal activity against Aspergillus flavus assessed as macroscopically visible colonies after 48 and 72 hrs by standard agar dilution method. It counts as functional. The method, boiled down:
as §1

Assay [4] concerns Cryptococcus neoformans. Briefly: Antifungal activity against Cryptococcus neoformans assessed as appearance of macroscopically visible colonies after 48 and 72 hrs by standard agar dilution method. It counts as functional. The method, boiled down: as §1
Assay [5] deals with Aspergillus niger. Briefly: Antifungal activity against Aspergillus niger assessed as macroscopically visible colonies upto 200 ug/ml after 48 and 72 hrs by standard agar dilution method. It counts as functional, organism-based. The method, boiled down: as §1
Assay [6] relates to Candida albicans. Description: Antifungal activity against Candida albicans assessed as macroscopically visible colonies upto 200 ug/ml after 48 and 72 hrs by standard agar dilution method. It counts as functional, organism-based. The gist of the method:
as §1

≈ marks a conversion by molar mass, not a printed value. Calls of active or inactive are those of the source.

Regarding `CC(C)(C)OC(=O)N1CCC(n2cc(-c3nnc(-c4ccccc4)o3)nn2)CC1`, the MIC (usually the smallest concentration in the dilution series that meets the test's criterion for growth inhibition) in the assay on Aspergillus niger [1] is 150 µg/mL (≈ 378 µM); in the assay with Fusarium oxysporum, 125 µg/mL (≈ 315 µM); with Candida albicans [3], 100 µg/mL (≈ 252 µM); with Aspergillus flavus, 100 µg/mL (≈ 252 µM). Also, the result in the assay with Cryptococcus neoformans [2] was inactive.

Regarding `CC(=O)N1CCC(n2cc(-c3nnc(-c4cccc(Cl)c4)o3)nn2)CC1`, the MIC amounted to 25 µg/mL (≈ 67.1 µM) in the assay with Aspergillus niger [1], 30 µg/mL (≈ 80.5 µM) in the assay with Fusarium oxysporum, 35 µg/mL (≈ 93.9 µM) with Candida albicans [3] and 20 µg/mL (≈ 53.6 µM) in the assay with Aspergillus flavus. Further, in the assay on Cryptococcus neoformans [2], the outcome was inactive.

Turning to `CCN1CCC(n2cc(-c3nnc(-c4cccc(O)c4)o3)nn2)CC1`, the MIC with Aspergillus niger [1] was determined as 20 µg/mL (≈ 58.8 µM); in the assay on Fusarium oxysporum it was 35 µg/mL (≈ 103 µM); with Cryptococcus neoformans [4] it was 60 µg/mL (≈ 176 µM); with Candida albicans [3], 35 µg/mL (≈ 103 µM); in the assay on Aspergillus flavus, 20 µg/mL (≈ 58.8 µM).

`CC(=O)N1CCC(n2cc(-c3nnc(-c4cccc(C)c4)o3)nn2)CC1`: the MIC in the assay with Aspergillus niger [1] turned out to be 40 µg/mL (≈ 114 µM); with Fusarium oxysporum it was 40 µg/mL (≈ 114 µM); in the assay on Candida albicans [3], 45 µg/mL (≈ 128 µM); in the assay on Aspergillus flavus, 35 µg/mL (≈ 99.3 µM). The outcome with Cryptococcus neoformans [2] was inactive.

`CN1CCC(n2cc(-c3nnc(-c4cccc(O)c4)o3)nn2)CC1`: the MIC with Aspergillus niger [1] was 35 µg/mL (≈ 107 µM); with Fusarium oxysporum it was 35 µg/mL (≈ 107 µM); in the assay on Candida albicans [3], 40 µg/mL (≈ 123 µM); in the assay with Aspergillus flavus, 25 µg/mL (≈ 76.6 µM). The outcome in the assay on Cryptococcus neoformans [2] was inactive.

On to `COc1cccc(-c2nnc(-c3cn(C4CCN(C)CC4)nn3)o2)c1`, for which the MIC in the assay with Aspergillus niger [1] turned out to be 70 µg/mL (≈ 206 µM); in the assay with Fusarium oxysporum, 65 µg/mL (≈ 191 µM); in the assay with Cryptococcus neoformans [4], 80 µg/mL (≈ 235 µM); with Candida albicans [3] it was 60 µg/mL (≈ 176 µM); in the assay on Aspergillus flavus, 50 µg/mL (≈ 147 µM).

For `CN1CCC(n2cc(-c3nnc(-c4cccc(Cl)c4)o3)nn2)CC1`, the MIC in the assay on Aspergillus niger [1] turned out to be 45 µg/mL (≈ 131 µM); in the assay on Fusarium oxysporum, 50 µg/mL (≈ 145 µM); with Cryptococcus neoformans [4], 150 µg/mL (≈ 435 µM); in the assay on Candida albicans [3], 55 µg/mL (≈ 160 µM); with Aspergillus flavus, 40 µg/mL (≈ 116 µM).

As to `O=C(c1ccc(Cl)cc1)N1CCC(n2cc(-c3nnc(-c4ccccc4)o3)nn2)CC1`, the MIC in the assay on Aspergillus niger [1] amounted to 100 µg/mL (≈ 230 µM); in the assay with Fusarium oxysporum, 90 µg/mL (≈ 207 µM); in the assay with Candida albicans [3], 150 µg/mL (≈ 345 µM); in the assay with Aspergillus flavus it was 90 µg/mL (≈ 207 µM). Moreover, in the assay with Cryptococcus neoformans [2], the result was inactive.

For the compound `CS(=O)(=O)N1CCC(n2cc(-c3nnc(-c4cccc([N+](=O)[O-])c4)o3)nn2)CC1`, the MIC in the assay on Aspergillus niger [1] came to 70 µg/mL (≈ 167 µM); in the assay with Fusarium oxysporum, 55 µg/mL (≈ 131 µM); in the assay with Cryptococcus neoformans [4], 90 µg/mL (≈ 215 µM); with Candida albicans [3], 40 µg/mL (≈ 95.4 µM); with Aspergillus flavus, 50 µg/mL (≈ 119 µM).

As to `CCN1CCC(n2cc(-c3nnc(-c4cccc(OC)c4)o3)nn2)CC1`, the MIC in the assay on Aspergillus niger [1] was determined as 75 µg/mL (≈ 212 µM); in the assay with Fusarium oxysporum it was 60 µg/mL (≈ 169 µM); with Cryptococcus neoformans [4] it was 100 µg/mL (≈ 282 µM); in the assay on Candida albicans [3] it was 50 µg/mL (≈ 141 µM); in the assay on Aspergillus flavus, 50 µg/mL (≈ 141 µM).

As to `OC(Cn1cncn1)(Cn1cncn1)c1ccc(F)cc1F` [FLUCONAZOLE], the MIC with Aspergillus niger [1] turned out to be 10 µg/mL (≈ 32.7 µM); in the assay with Fusarium oxysporum it was 5 µg/mL (≈ 16.3 µM); in the assay with Cryptococcus neoformans [4], 5 µg/mL (≈ 16.3 µM); in the assay on Candida albicans [3], 5 µg/mL (≈ 16.3 µM); with Aspergillus flavus it was 5 µg/mL (≈ 16.3 µM).

As for `CS(=O)(=O)N1CCC(n2cc(-c3nnc(-c4cccc(O)c4)o3)nn2)CC1`, the MIC with Aspergillus niger [1] was found to be 15 µg/mL (≈ 38.4 µM); in the assay with Fusarium oxysporum, 25 µg/mL (≈ 64 µM); in the assay with Cryptococcus neoformans [4], 100 µg/mL (≈ 256 µM); with Candida albicans [3], 30 µg/mL (≈ 76.8 µM); with Aspergillus flavus, 15 µg/mL (≈ 38.4 µM).

Consider `CS(=O)(=O)N1CCC(n2cc(-c3nnc(-c4cccc(Cl)c4)o3)nn2)CC1`, for which the MIC was determined as 20 µg/mL (≈ 48.9 µM) with Aspergillus niger [1]; 25 µg/mL (≈ 61.1 µM) in the assay with Fusarium oxysporum; 50 µg/mL (≈ 122 µM) with Cryptococcus neoformans [4]; 25 µg/mL (≈ 61.1 µM) in the assay on Candida albicans [3]; 15 µg/mL (≈ 36.7 µM) in the assay on Aspergillus flavus.

Regarding `Clc1ccc(COC(Cn2ccnc2)c2ccc(Cl)cc2Cl)c(Cl)c1` (stereo not given) [MICONAZOLE], the MIC in the assay on Aspergillus niger [1] came out at 12.5 µg/mL (≈ 30 µM); in the assay with Fusarium oxysporum, 25 µg/mL (≈ 60.1 µM); in the assay on Cryptococcus neoformans [4], 25 µg/mL (≈ 60.1 µM); in the assay with Candida albicans [3], 25 µg/mL (≈ 60.1 µM); with Aspergillus flavus, 12.5 µg/mL (≈ 30 µM).

With `CN1CCC(n2cc(-c3nnc(-c4ccccc4)o3)nn2)CC1`, the MIC in the assay on Aspergillus niger [1] came out at 80 µg/mL (≈ 258 µM); in the assay on Fusarium oxysporum, 70 µg/mL (≈ 226 µM); with Cryptococcus neoformans [4], 90 µg/mL (≈ 290 µM); in the assay on Candida albicans [3] it was 70 µg/mL (≈ 226 µM); in the assay with Aspergillus flavus, 60 µg/mL (≈ 193 µM).

Take `CS(=O)(=O)N1CCC(n2cc(-c3nnc(-c4ccccc4)o3)nn2)CC1`: the MIC with Aspergillus niger [1] came out at 40 µg/mL (≈ 107 µM); in the assay on Fusarium oxysporum, 40 µg/mL (≈ 107 µM); with Cryptococcus neoformans [4], 55 µg/mL (≈ 147 µM); in the assay with Candida albicans [3], 35 µg/mL (≈ 93.5 µM); with Aspergillus flavus, 45 µg/mL (≈ 120 µM).

On to `Cc1cccc(-c2nnc(-c3cn(C4CCN(C(=O)c5ccccc5)CC4)nn3)o2)c1`, for which the MIC with Fusarium oxysporum was 100 µg/mL (≈ 241 µM); with Aspergillus flavus it was 150 µg/mL (≈ 362 µM). Further, the outcome in the assay on Cryptococcus neoformans [2], in the assay with Aspergillus niger [5] and in the assay on Candida albicans [6] was inactive.

Take `CCN1CCC(n2cc(-c3nnc(-c4ccccc4)o3)nn2)CC1`: the MIC with Aspergillus niger [1] amounted to 80 µg/mL (≈ 247 µM); with Fusarium oxysporum it was 50 µg/mL (≈ 154 µM); in the assay on Cryptococcus neoformans [4], 80 µg/mL (≈ 247 µM); in the assay with Candida albicans [3], 55 µg/mL (≈ 170 µM); with Aspergillus flavus it was 60 µg/mL (≈ 185 µM).

For `O=C(c1ccccc1)N1CCC(n2cc(-c3nnc(-c4ccccc4)o3)nn2)CC1`, the MIC with Aspergillus niger [1] stood at 175 µg/mL (≈ 437 µM); with Fusarium oxysporum, 100 µg/mL (≈ 250 µM); in the assay with Aspergillus flavus it was 150 µg/mL (≈ 375 µM). For the same compound, the outcome in the assay on Cryptococcus neoformans [2] and in the assay with Candida albicans [6] was inactive.

Take `c1ccc(-c2nnc(-c3cn(C4CCNCC4)nn3)o2)cc1`: the MIC in the assay with Aspergillus niger [1] is 125 µg/mL (≈ 422 µM); in the assay on Fusarium oxysporum, 85 µg/mL (≈ 287 µM); in the assay on Cryptococcus neoformans [4], 150 µg/mL (≈ 506 µM); with Candida albicans [3] it was 80 µg/mL (≈ 270 µM); in the assay on Aspergillus flavus, 90 µg/mL (≈ 304 µM).

In the case of `CCN1CCC(n2cc(-c3nnc(-c4cccc(Cl)c4)o3)nn2)CC1`, the MIC amounted to 50 µg/mL (≈ 139 µM) in the assay with Aspergillus niger [1]; 35 µg/mL (≈ 97.5 µM) in the assay with Fusarium oxysporum; 50 µg/mL (≈ 139 µM) in the assay with Cryptococcus neoformans [4]; 40 µg/mL (≈ 111 µM) in the assay with Candida albicans [3]; 25 µg/mL (≈ 69.7 µM) in the assay on Aspergillus flavus.
